From PubChem
Only some compounds are listed: those with a hit (about 3.5% of all), similar ones and a draw of the others.
MrgX1 agonist: agonists of human MrgX1 receptor, primary screen, HEK293 cells, Fluo-4 calcium flux | Mas-related G-protein coupled receptor member X1 (Homo sapiens), Q96LB2 | Fluo-4 calcium fluorescence, agonist mode; stronger effect = higher value | B-score at 10 µM | 310,000 compounds, 0.44% hits | AID 588627, 2011;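 active means calcium response B-score plate-corrected fluorescence ratio at least 3 library SD, with starting fluorescence B-score inside 5 SD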
Target sequence (Q96LB2 whole entry, looked up): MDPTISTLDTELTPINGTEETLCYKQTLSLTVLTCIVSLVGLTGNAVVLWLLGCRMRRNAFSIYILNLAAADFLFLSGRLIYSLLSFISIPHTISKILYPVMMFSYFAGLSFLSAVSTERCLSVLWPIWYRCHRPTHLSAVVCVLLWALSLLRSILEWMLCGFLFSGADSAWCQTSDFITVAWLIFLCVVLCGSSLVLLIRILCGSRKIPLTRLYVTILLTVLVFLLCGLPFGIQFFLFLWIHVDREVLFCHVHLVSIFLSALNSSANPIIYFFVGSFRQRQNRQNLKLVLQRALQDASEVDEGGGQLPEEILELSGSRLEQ
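Test system: Stable human MrgX1 HEK293 cell line | Schedule: Overnight plating before 1 h dye loading | Read-out basis: Baseline-normalised fluorescence change ratio, B-scored | Detection: Kinetic calcium dye fluorescence, Fluo-4 NW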
RGS4 pot: RGS4 potentiators or activators, primary screen, cell-based, HEK293 M3R inducible RGS4, calcium flux; AID 463111, 2010; 310,000 compounds, 0.92% hits; carbachol calcium flux Fluo4; stronger effect = lower value; B-score at 10 µM;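 active means B-score of the integrated calcium signal more than 4 SD below the library mean, with starting fluorescence not abnormally high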;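 further: negative B-score means reduced calcium response which marks RGS4 activation or potentiation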
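Assay system: HEK293 FlpIn-TREx cells, stable M3R, doxycycline-inducible RGS4 / Probe or stimulus: carbachol, ECmax concentration / Times: overnight RGS4 induction, 30 min dye load 37 °C, 20 min compound RT / Signal: kinetic calcium fluorescence imaging with Fluo4-AM dye, 2 µM / Measure: Agonist-evoked peak-minus-minimum fluorescence over baseline, integrated ratio, B score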
MrgX1 antagonist: antagonists of human MrgX1 receptor, primary screen, HEK293 cells, Fluo-4 calcium flux | Mas-related G-protein coupled receptor member X1 (Homo sapiens), Q96LB2 | B-score at 10 µM | BAM8-22 antagonism; stronger effect = lower value | 310,000 compounds, 1.3% hits;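 active means calcium-response B-score plate-corrected more than 3 library SD below zero, starting fluorescence within 5 deviations, no agonist response on first addition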;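 further: peak minus trough fluorescence over baseline after final BAM8-22 challenge near maximal dose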
MrgX1 PAM: positive allosteric modulators of MrgX1, primary screen, HEK293 cells, Fluo-4 calcium flux. Mas-related G-protein coupled receptor member X1 (Homo sapiens), Q96LB2. FDSS; stronger effect = higher value. B-score at 10 µM. 310,000 compounds, 0.63% hits. AID 588675, 2011;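 active means plate-corrected calcium response at least 3 library SD above typical, normal starting fluorescence, not activating the receptor alone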;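 further: compound read alongside a low EC10 to EC30 dose of BAM8-22 agonist; peak minus trough fluorescence over baseline measured at the second addition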
RGS4 inh: RGS4 inhibitors, primary screen, cell-based, HEK293 M3R inducible RGS4, calcium flux; 310,000 compounds, 0.45% hits; Regulator of G-protein signaling 4 (Homo sapiens), P49798; Fluo-4 calcium flux; stronger effect = higher value; triggered by carbachol at its EC20; B-score at 10 µM;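 active means B-score, a plate-corrected calcium signal, over three deviations above library mean, with baseline fluorescence within five deviations of library mean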;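 further: RGS4 expression induced by doxycycline in cells with stable M3 receptor; B-score is computed from the integrated fluorescence ratio over baseline after carbachol; higher B-score means a larger calcium signal and so more RGS4 inhibition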
Target sequence (P49798 whole entry, looked up): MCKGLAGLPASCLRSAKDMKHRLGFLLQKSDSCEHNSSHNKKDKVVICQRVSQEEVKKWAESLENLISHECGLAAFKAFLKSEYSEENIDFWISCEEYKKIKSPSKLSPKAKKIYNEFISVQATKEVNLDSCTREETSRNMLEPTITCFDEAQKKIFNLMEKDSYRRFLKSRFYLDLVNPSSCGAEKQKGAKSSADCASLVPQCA
RGS4 inh valid: enhanced carbachol calcium response, M3R/RGS4 cells, RGS4 inhibitor project, cell-based, validation screen, HEK293 M3R/RGS4, calcium flux. 1,700 compounds, 65% hits. AID 492999, 2010. carbachol calcium Fluo-4 fluorescence; carbachol added at its EC20; 0 = buffer wells, 100 = carbachol control. calcium response, % at 10 µM. shares compounds with RGS4 inh;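 active means duplicate-averaged calcium response above the buffer-only control mean plus 5 SD of those controls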;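 further: integrated fluorescence ratio F max minus min over baseline F0; higher response in RGS4-induced cells means RGS4 inhibition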
RGS4 uninduced: carbachol calcium response in non-induced M3R cells, confirmation, counter-screen for RGS4 inhibitor project, cell-based, HEK293 M3R. activity (percent), % at 10 µM. 1,900 compounds, 20% hits. carbachol calcium Fluo-4; submaximal (EC20) carbachol stimulus; buffer wells 0%, carbachol control wells 100%. shares compounds with RGS4 inh. AID 493000, 2010; call rule not given here;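 further: RGS4 induction absent so cells express M3R without RGS4; higher means more calcium signal and flags a non-specific hit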
RGS4 inh ctr2: signal in non-induced cells without carbachol, RGS4 inhibitor counter-screen | shares compounds with RGS4 inh | AID 493001 | 1,900 compounds, 22% hits | calcium response (agonist-mode artifact), % at 10 µM | HEK293 M3R/RGS4 non-induced, Fluo-4 calcium, no carbachol; normalised: buffer wells 0%, carbachol wells 100%;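 active means duplicate-averaged calcium rise in uninduced cells above buffer wells' mean plus 5 SD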
Hits are given with their value; n = inactive; x = no result shown.

SMILES	MrgX1 agonist	RGS4 pot	MrgX1 antagonist	MrgX1 PAM	RGS4 inh	RGS4 inh valid	RGS4 uninduced	RGS4 inh ctr2
CC1=NOC(=O)/C1=C/c1ccc(O)c(Br)c1	38	n	n	n	9.1	30%	n	68%
CCCOc1ccc(/C=c2\sc3ncnn3c2=O)cc1	n	n	n	n	5.8	9.0%	49%	14%
O=C1CC(N2CCc3ccccc32)C(=O)N1c1ccc(F)cc1 (stereo not drawn)	n	n	n	n	n	x	x	x
Cc1ccc(-c2cc(-c3ccc(F)cc3)c(C#N)c(N)n2)o1	27.1	n	n	n	n	n	n	n
CCc1ccc(Nc2nc(N)nc(CSc3nc4ccccc4s3)n2)cc1	n	n	n	n	n	n	n	n
O=C(COc1ccc2c3c(c(=O)oc2c1)CCC3)Nc1ccccn1	n	n	n	n	n	x	x	x
Cc1nc2ccccc2c2c1CC(C(C)(Cl)Br)O2 (stereo not drawn)	n	n	n	n	n	x	x	x
O=C(CN1C(=O)S/C(=C\C=C\c2ccccc2)C1=O)Nc1ccc(O)cc1	n	n	n	n	n	n	n	7.5%
O=C(O)c1ccc(N/N=C/c2cn(Cc3ccc(F)cc3)c3ccccc23)cc1	n	n	n	n	n	x	x	x
COc1ccc(N2CC(C(=O)Nc3ccccc3C(=O)NC3CC3)CC2=O)cc1 (stereo not drawn)	n	n	n	n	n	x	x	x
C[C@]12C(=O)N(c3ccc(Cl)cc3)C(=O)N1[C@H]1c3ccccc3OC[C@@H]1[C@H]2c1ccccc1	n	n	n	n	n	n	n	n
CC(=O)c1c(C)[nH]c(C(=O)COC(=O)c2cc(S(=O)(=O)N(C)c3ccccc3)ccc2Cl)c1C	n	n	n	n	n	x	x	x
O=C(CSc1nc2c(cnn2-c2ccc(F)cc2)c(=O)[nH]1)N1CCCc2ccccc21	n	n	n	n	n	n	n	n
COc1cc(OC)c(C(=O)Nc2ccncc2)cc1OC	n	n	n	n	n	x	x	x
O=[N+]([O-])/C=C/c1cn(Cc2ccc(F)cc2)c2ccccc12	n	n	n	7.42	6	42.5%	n	68.0%
O=C(O)CN1C(=O)/C(=C\C(Br)=C\c2ccccc2)SC1=S	n	n	n	n	12.2	53.5%	n	n
Oc1ccccc1CNc1cnc2ccccc2c1	n	n	n	n	n	x	x	x
O=S(=O)(/N=C(/Sc1ccccc1)c1ccccc1)c1ccccc1	n	n	n	n	13	15.5%	n	21.5%
Cc1cccc2cc(C(c3nnnn3C(C)(C)C)N(Cc3ccco3)CC3CCCO3)c(=O)[nH]c12 (stereo not drawn)	n	n	n	n	n	n	n	n
Cn1c(CCNC(=O)c2ccco2)nc2cc(NC(=O)c3ccccc3)ccc21	n	n	n	n	n	n	n	n
CCOC(=O)/C(C#N)=C/c1cn(CCC(=O)O)nc1-c1ccc(Cl)cc1	n	n	n	n	n	n	n	n
CC1(C)CC(=O)C(N=Nc2ccc(S(=O)(=O)N3CCOCC3)cc2)=C(O)C1	n	n	n	n	n	x	x	x
CC(C)(C)N(Cc1ccccc1)C(=O)COC(=O)c1cccc([N+](=O)[O-])c1	n	n	n	n	n	x	x	x
